Measurements taken from ChEMBL document CHEMBL1687930 (J Med Chem, 2011).

Legend:
[1] = tested on: MDCK-II; test: Ratio of GI50 for dog MDCK2-MDR1 cells overexpressing human P-glycoprotein to GI50 for dog MDCK2 cells; assay type: functional, Canis lupus familiaris
[2] = tested on: LLC-PK1; test: Upregulation of P-glycoprotein mRNA expression in pig LLC-PK1 cells; assay type: functional, Sus scrofa
[3] = Growth inhibition of dog MDCK2-MDR1 cells overexpressing human P-glycoprotein; assay type: functional; conditions: Canis lupus familiaris, MDCK-II
Method in brief: (§1)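 Parental lines (MDCKII, LLC-PK1) and matched Pgp-overexpressing lines (MDCKII-MDR1, about 500-fold Pgp; L-MDR1, about 25000-fold Pgp) were tested with and without the Pgp inhibitor LY335979. Each experiment was run at least in triplicate, with 8 wells per concentration. GI50 came from a nonlinear four-parameter sigmoidal concentration-response fit.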

[4] = tested on: LLC-PK1; test: Growth inhibition of pig LLC-PK1 cells; assay type: functional; conditions: Sus scrofa; method in brief: as §1
[5] = Growth inhibition of dog MDCK2-MDR1 cells overexpressing human P-glycoprotein in presence of P-glycoprotein inhibitor LY335979; assay type: functional; conditions: Canis lupus familiaris, MDCK-II; method in brief: as §1
[6] = Growth inhibition of dog MDCK2 cells in presence of P-glycoprotein inhibitor LY335979; assay type: functional; conditions: Canis lupus familiaris, MDCK-II; method in brief: as §1
[7] = Growth inhibition of dog MDCK2 cells; assay type: functional; conditions: Canis lupus familiaris, MDCK-II; method in brief: as §1
[8] = tested on: LLC-PK1; test: Ratio of GI50 for pig L-MDR1 cells overexpressing human P-glycoprotein to GI50 for pig LLC-PK1 cells; assay type: functional, Sus scrofa
Method in brief: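 MDR ratio is the GI50 in L-MDR1 cells (Pgp-overexpressing) divided by the GI50 in parental LLC-PK1 cells. Each GI50 came from growth inhibition run at least in triplicate, with 8 wells per concentration, fitted by a four-parameter sigmoidal model.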

[9] = Upregulation of P-glycoprotein mRNA expression in dog MDCK2 cells; assay type: functional, cell-based; conditions: Canis lupus familiaris; MDCK-II
[10] = biological target: T1, Kinesin-like protein KIF11 (Homo sapiens, UniProt P52732); test: Inhibition of untagged human Eg5 microtubule-stimulated ATPase activity
T1 sequence (P52732 whole entry): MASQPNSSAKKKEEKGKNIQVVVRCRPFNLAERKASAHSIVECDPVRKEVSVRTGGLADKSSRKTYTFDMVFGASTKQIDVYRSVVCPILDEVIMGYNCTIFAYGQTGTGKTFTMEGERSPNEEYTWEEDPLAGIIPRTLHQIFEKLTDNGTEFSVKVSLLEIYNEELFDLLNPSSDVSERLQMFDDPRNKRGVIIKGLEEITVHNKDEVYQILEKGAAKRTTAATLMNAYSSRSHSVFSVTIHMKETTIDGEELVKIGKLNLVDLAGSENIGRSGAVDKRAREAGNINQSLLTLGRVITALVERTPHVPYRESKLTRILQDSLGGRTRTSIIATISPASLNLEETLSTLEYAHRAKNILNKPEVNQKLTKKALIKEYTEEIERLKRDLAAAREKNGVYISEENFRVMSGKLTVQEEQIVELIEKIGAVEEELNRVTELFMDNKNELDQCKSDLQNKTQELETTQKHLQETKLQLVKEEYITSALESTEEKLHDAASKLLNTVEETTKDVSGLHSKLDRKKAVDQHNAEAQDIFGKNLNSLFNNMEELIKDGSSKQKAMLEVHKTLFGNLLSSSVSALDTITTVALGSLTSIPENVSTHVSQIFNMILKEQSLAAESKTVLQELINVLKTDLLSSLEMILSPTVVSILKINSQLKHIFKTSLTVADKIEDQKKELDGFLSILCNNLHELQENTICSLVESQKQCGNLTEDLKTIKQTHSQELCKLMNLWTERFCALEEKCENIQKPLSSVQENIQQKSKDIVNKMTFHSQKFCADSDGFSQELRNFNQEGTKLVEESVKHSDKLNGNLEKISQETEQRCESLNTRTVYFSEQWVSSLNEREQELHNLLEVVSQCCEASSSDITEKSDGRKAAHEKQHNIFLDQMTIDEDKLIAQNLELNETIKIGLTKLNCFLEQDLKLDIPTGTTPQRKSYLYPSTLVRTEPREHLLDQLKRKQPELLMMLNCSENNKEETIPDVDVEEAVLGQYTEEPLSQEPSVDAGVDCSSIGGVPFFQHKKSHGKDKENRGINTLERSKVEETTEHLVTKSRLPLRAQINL

[11] = Growth inhibition of pig L-MDR1 cells overexpressing human P-glycoprotein in presence of P-glycoprotein inhibitor LY335979; assay type: functional; conditions: Sus scrofa; method in brief: as §1
[12] = tested on: LLC-PK1; test: Growth inhibition of pig LLC-PK1 cells in presence of P-glycoprotein inhibitor LY335979; assay type: functional; conditions: Sus scrofa; method in brief: as §1
[13] = Growth inhibition of pig L-MDR1 cells overexpressing human P-glycoprotein; assay type: functional; conditions: Sus scrofa; method in brief: as §1
[14] = biological target: T1, Kinesin-like protein KIF11; test: Inhibition of untagged human Eg5 basal ATPase activity; conditions: read-out: Ki(app)
[15] = tested on: P388; test: Ratio of inhibition of growth in P-glycoprotein overexpressing mouse P388 cells to inhibition of growth in mouse P388; assay type: functional
[16] = tested on: P388; test: Upregulation of P-glycoprotein mRNA expression in mouse P388 cells; assay type: functional
[17] = Ratio of inhibition of growth in P-glycoprotein overexpressing human A2780-AD10 cells to inhibition of growth in human A2780; assay type: functional, A2780 ADR
[18] = tested on: KB 3-1; test: Ratio of inhibition of growth in P-glycoprotein overexpressing […] inhibition of growth in human KB-3-1 cells; assay type: functional

NCCSC(c1ccccc1)(c1ccccc1)c1ccccc1
RatioGI50 [1]: 0.8
fold change (FC) [2]: 25000
GI50 [3]: 570 nM
GI50 [4]: 3290 nM
GI50 [5]: 610 nM
GI50 [6]: 850 nM
GI50 [7]: 740 nM
RatioGI50 [8]: 1.5
fold change (FC) [9]: 500
IC50 [10]: 396 nM
GI50 [11]: 4810 nM
GI50 [12]: 3880 nM
GI50 [13]: 4830 nM
Ki [14]: 156 nM

CCOC(=O)C1=C(C)NC(=S)N[C@H]1c1cccc(O)c1 [S-MENASTROL]
fold change (FC) [2]: 25000
Ratio [15]: 1
fold change (FC) [16]: 20000
Ratio [8]: 1

CCCCN1C(=O)[C@@H]2Cc3c([nH]c4ccccc34)[C@@H](c3cccc(O)c3)N2C1=O
Ratio [17]: 2.4

CN1CC[C@H](N(C)C(=O)N2CC(c3cc(F)ccc3F)=C[C@@]2(CO)c2ccccc2)[C@H](F)C1
Ratio [18]: 4.5
